Data as given in ChEMBL document CHEMBL3120163, “Octulosonic acid derivatives from Roman chamomile (Chamaemelum nobile) with activities against inflammation and metabolic disorder” (J Nat Prod, 2014).

Legend:
[1] = Inhibition of PMA-induced NFkappaB transcriptional activity in human SW1353 cells treated for 30 mins followed by PMA challenge measured after 6 to 8 hrs by luciferase reporter gene assay; format: cell-based
Procedure, shortened: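 After 24 h they were pretreated with compound for 30 min, then stimulated with PMA 70 ng/mL for 6−8 h. Percent decrease in luciferase is relative to vehicle. Positive control: parthenolide.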

[2] = biological target: T1, Nitric oxide synthase, inducible (Mus musculus, UniProt P29477); experiment: Inhibition of iNOS in mouse RAW264.7 cells assessed as LPS-induced nitric oxide production treated for 30 mins followed by LPS challenge measured after 24 hrs by Griess reagent method; format: cell-based
T1 sequence (P29477 whole entry): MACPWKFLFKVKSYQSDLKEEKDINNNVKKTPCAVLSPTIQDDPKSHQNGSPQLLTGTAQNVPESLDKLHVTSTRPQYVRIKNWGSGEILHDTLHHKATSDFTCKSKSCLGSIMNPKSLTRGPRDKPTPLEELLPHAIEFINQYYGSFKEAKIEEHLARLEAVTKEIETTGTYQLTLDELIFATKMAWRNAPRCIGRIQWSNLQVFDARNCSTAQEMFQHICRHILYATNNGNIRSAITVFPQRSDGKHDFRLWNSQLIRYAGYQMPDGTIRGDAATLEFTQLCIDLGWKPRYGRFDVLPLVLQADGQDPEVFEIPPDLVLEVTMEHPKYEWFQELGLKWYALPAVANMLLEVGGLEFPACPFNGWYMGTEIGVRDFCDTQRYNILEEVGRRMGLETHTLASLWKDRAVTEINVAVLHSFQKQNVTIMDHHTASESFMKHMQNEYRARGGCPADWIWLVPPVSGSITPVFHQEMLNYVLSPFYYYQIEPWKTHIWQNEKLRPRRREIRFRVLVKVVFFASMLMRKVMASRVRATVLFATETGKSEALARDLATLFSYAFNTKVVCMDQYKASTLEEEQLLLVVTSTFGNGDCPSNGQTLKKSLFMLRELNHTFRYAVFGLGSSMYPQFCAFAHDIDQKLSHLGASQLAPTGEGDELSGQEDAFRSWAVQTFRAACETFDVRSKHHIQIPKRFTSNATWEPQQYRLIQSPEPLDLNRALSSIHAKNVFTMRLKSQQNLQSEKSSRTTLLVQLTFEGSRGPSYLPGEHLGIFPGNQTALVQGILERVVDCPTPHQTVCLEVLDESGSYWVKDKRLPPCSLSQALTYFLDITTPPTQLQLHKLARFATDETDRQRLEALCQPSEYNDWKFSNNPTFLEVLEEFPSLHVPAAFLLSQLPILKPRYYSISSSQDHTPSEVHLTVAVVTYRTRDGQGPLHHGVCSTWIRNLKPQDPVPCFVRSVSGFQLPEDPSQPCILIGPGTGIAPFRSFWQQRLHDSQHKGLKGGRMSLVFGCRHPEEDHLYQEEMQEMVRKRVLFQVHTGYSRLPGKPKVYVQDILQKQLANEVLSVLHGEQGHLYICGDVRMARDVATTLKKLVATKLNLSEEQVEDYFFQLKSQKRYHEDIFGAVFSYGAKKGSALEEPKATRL
Procedure, shortened: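 RAW264.7 macrophages were grown in phenol red-free RPMI with 10% bovine calf serum. Cells were seeded at 100 000 per well and grown 24 h to at least 75% confluency. Compound was added 30 min before LPS 5 μg/mL, then incubated 24 h. Supernatant nitrite was measured by Griess reagent; percent inhibition is versus vehicle, with IC50 from dose-response curves. Positive control: parthenolide.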

[3] = biological target: T2, Peroxisome proliferator-activated receptor alpha (Homo sapiens) (UniProt Q07869); experiment: Activation of PPARalpha in human HepG2 cells at 25 uM after 24 hrs by luciferase reporter gene assay relative to vehicle-treated control; format: cell-based
T2 sequence (whole entry): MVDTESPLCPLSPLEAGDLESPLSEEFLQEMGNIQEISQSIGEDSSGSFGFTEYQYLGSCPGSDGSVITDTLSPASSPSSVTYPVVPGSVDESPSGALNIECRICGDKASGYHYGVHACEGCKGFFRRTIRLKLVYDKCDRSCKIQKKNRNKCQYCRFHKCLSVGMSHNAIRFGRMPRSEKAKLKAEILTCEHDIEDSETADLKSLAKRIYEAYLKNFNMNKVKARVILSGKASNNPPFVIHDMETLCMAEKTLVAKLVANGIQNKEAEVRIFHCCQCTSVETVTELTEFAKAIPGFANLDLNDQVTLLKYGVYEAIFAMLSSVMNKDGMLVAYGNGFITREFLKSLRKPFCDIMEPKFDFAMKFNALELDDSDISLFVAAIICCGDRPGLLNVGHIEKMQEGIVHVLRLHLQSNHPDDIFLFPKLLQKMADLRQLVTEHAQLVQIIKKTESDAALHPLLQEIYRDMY
Procedure, shortened: (§1)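 HepG2 cells in DMEM with 10% FBS were electroporated at 160 V with a single 70 ms pulse. Plasmid pairs were pSG5-PPARα + PPRE X3-tk-luc, pCMV-rPPARγ + pPPREaP2-tk-luc, or pCMX-hLXRα + LXRE-tk-luc. Cells were seeded at 5 × 10^4 per well, grown 24 h, then dosed. After 24 h the cells were lysed and luciferase read. Fold induction is versus vehicle. Positive controls: ciprofibrate, rosiglitazone, 25-hydroxycholesterol.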

[4] = biological target: T3, Peroxisome proliferator-activated receptor gamma (Homo sapiens) (UniProt P37231); experiment: Activation of PPARgamma in human HepG2 cells at 25 uM after 24 hrs by luciferase reporter gene assay relative to vehicle-treated control; format: cell-based; procedure, shortened: as §1
T3 sequence (whole entry): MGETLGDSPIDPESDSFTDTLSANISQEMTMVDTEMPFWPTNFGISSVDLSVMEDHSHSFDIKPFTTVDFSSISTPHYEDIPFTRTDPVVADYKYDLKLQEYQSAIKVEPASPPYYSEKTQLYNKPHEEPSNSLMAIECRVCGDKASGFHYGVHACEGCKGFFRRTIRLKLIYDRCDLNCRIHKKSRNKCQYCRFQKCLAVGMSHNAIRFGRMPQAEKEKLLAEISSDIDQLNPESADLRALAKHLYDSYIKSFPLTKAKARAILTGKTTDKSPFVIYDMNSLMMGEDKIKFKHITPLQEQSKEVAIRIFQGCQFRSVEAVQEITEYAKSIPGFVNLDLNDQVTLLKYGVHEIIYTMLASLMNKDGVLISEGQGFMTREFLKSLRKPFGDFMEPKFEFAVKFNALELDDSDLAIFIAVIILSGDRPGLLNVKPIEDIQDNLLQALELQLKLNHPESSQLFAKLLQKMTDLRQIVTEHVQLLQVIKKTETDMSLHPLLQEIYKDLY

[5] = biological target: T4, Oxysterols receptor LXR-alpha (Homo sapiens) (UniProt Q13133); experiment: Activation of LXRalpha in human HepG2 cells at 25 uM after 24 hrs by luciferase reporter gene assay relative to vehicle-treated control; format: cell-based
T4 sequence (whole entry): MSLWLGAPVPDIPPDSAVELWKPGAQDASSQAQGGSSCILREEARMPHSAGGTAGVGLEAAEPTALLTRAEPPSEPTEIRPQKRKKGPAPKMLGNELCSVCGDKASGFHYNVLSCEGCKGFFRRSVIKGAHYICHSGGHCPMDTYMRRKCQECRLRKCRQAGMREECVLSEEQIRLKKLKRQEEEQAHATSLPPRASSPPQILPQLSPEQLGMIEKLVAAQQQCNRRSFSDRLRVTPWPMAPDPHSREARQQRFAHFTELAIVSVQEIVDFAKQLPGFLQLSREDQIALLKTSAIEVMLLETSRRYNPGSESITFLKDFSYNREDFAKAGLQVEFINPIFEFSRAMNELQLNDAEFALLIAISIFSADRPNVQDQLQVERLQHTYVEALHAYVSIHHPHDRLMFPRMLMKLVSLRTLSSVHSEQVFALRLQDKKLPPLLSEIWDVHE
Procedure, shortened: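 HepG2 cells in DMEM with 10% FBS, electroporated (160 V, single 70 ms pulse) with pCMX-hLXRα plus LXRE-tk-luc plasmids; plated at 5 × 10^4 cells/well and grown 24 h. Treated with test compounds for 24 h, then lysed for luciferase read-out. Fold induction calculated against vehicle control; 25-hydroxycholesterol as positive control.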

[6] = biological target: T5, Growth/differentiation factor 15 (Homo sapiens) (UniProt Q99988); experiment: Activation of NAG-1 in human SW1353 cells at 20 uM after 24 hrs by luciferase reporter gene assay relative to vehicle-treated control; format: cell-based
T5 sequence (whole entry): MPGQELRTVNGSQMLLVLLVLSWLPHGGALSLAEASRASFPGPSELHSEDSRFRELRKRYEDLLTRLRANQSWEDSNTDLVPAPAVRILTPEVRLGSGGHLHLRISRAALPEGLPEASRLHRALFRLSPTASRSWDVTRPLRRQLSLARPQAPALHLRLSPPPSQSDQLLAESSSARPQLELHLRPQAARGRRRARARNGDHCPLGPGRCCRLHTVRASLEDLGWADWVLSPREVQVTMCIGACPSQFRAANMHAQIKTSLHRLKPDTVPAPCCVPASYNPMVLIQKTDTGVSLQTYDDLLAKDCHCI
Procedure, shortened: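 SW1353 chondrosarcoma cells in DMEM/F12 with 10% FBS were electroporated (160 V, one 70 ms pulse) with 25 μg […]. Cells were seeded at 1 × 10^5 per well, then dosed 24 h later for 24 h. Luciferase light output gave fold induction versus vehicle. Positive control: diclofenac.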

HepG2 [7] = experiment: Cytotoxicity against human HepG2 cells up to 50 uM after 48 hrs by neutral red assay; format: cell-based; details: hepg2, 48 h
RAW264.7 = experiment: Cytotoxicity against mouse RAW264.7 cells up to 50 uM after 48 hrs by neutral red assay; format: cell-based; details: raw264.7, 48 h
HepG2 [8] = experiment: Antioxidant activity in human HepG2 cells assessed as inhibition of ABAP-induced intracellular peroxyl radical scavenging activity by measuring ROS production measured every 5 mins for 1 hr by fluorescence assay
[9] = Homo sapiens, SW1353, read-out: IC50

SMILES	Activity (HepG2 [7])	IC50 ([2]; raw264.7)	Activity (RAW264.7)	IC50 (HepG2 [8])	IC50 ([1]; sw1353)	also measured
C=C1C(=O)O[C@@H]2C3O[C@]3(C)CC/C=C(\C)CC[C@@H]12 (some centres not stated)						IC50 [1, 9]: 1.63 µM; IC50 ([2]; read-out: IC50): 1.05 µM
CC(C)(Oc1ccc(C2CC2(Cl)Cl)cc1)C(=O)O (configuration not stated)						fold change (FC) [3]: 4.35
CC1(COc2ccc(CC3SC(=O)NC3=O)cc2)CCCCC1 (configuration not stated)						fold change (FC) [4]: 3.65
C[C@H](CCCC(C)(C)O)[C@H]1CC[C@H]2[C@@H]3CC=C4C[C@@H](O)CC[C@]4(C)[C@H]3CC[C@]12C						fold change (FC) [5]: 4.67
O=C(O)Cc1ccccc1Nc1c(Cl)cccc1Cl						fold change (FC) [6]: 2.65
COC(=O)[C@]12C[C@@H](OC(=O)/C=C/c3ccc(O)c(O)c3)[C@@H](OC(=O)/C=C/c3ccc(O)c(O)c3)[C@@H](O1)[C@@H](COC(=O)/C=C/c1ccc(O)c(O)c1)O2 (relative stereo)	Non-toxic	Not Active	Non-toxic	26 µM		IC50 [1, 9]: 42 µM
COC(=O)[C@]12C[C@@H](OC(=O)/C=C/c3ccc(O)c(O)c3)[C@@H](O)[C@H](O1)[C@@H](COC(=O)/C=C/c1ccc(O)c(O)c1)O2 (relative stereo)	Non-toxic	Not Active	Non-toxic	34.5 µM	Not Active	
COC(=O)[C@]12C[C@@H](O)[C@@H](O)[C@H](O1)[C@@H](COC(=O)/C=C/c1ccc(O)c(O)c1)O2 (relative stereo)	Non-toxic	Not Active	Non-toxic	86 µM	Not Active	
O=C(/C=C/c1ccc(O)c(O)c1)OC[C@H]1O[C@@]2(C(=O)O)C[C@@H](OC(=O)/C=C/c3ccc(O)c(O)c3)[C@@H](OC(=O)/C=C/c3ccc(O)c(O)c3)[C@H]1O2 (relative stereo)	Non-toxic	Not Active	Non-toxic	59.5 µM	Not Active	
O=C(/C=C/c1ccc(O)c(O)c1)OC[C@H]1O[C@@]2(C(=O)O)C[C@@H](OC(=O)/C=C/c3ccc(O)c(O)c3)[C@@H](O)[C@@H]1O2 (relative stereo)	Non-toxic	Not Active	Non-toxic	79 µM	Not Active	
O=C(/C=C/c1ccc(O)c(O)c1)OC[C@H]1O[C@@]2(C(=O)O)C[C@@H](O)[C@@H](O)[C@@H]1O2 (relative stereo)	Non-toxic	Not Active	Non-toxic	> 100 µM	Not Active	
O=c1c(O)c(-c2ccc(O)c(O)c2)oc2cc(O)cc(O)c12 [QUERCETIN]				11 µM		
